Results taken from ChEMBL document CHEMBL1131067, “Tolerance in the replacement of the benzhydrylic O atom in 4-[2-(diphenylmethoxy)ethyl]-1-benzylpiperidine derivatives by an N atom: development of new-generation potent and selective N-analogue molecules for the dopamine transporter” (J Med Chem, 1998).

Tests used:
[1] = biological target: T1, Sodium-dependent dopamine transporter (Homo sapiens, UniProt Q01959); assay: Affinity was evaluated using [3H]WIN-35428 (radioligand) on Cloned human Dopamine transporter expressed in HEK cells; assay type: cell-based, HEK293
[2] = biological target: Sodium-dependent serotonin transporter (Homo sapiens, UniProt P31645); assay: Affinity was evaluated using [3H]citalopram (radioligand) on human serotonin transporter expressed in HEK cells; assay type: cell-based, HEK293
[3] = biological target: Sodium-dependent serotonin transporter (Rattus norvegicus, UniProt P31652); assay: IC50 value was evaluated using [3H]citalopram (radioligand) on serotonin transporter in rat striatum.; assay type: tissue-based
[4] = biological target: Sodium-dependent dopamine transporter (Rattus norvegicus, UniProt P23977); assay: IC50 value was evaluated using [3H]WIN-35428 (radioligand) on Dopamine transporter in rat striatum.; assay type: tissue-based
[5] = biological target: T1, Sodium-dependent dopamine transporter; assay: Affinity was evaluated using [3H]DA (radioligand) on Cloned human Dopamine transporter expressed in HEK cells; assay type: cell-based, HEK293
Procedure, shortened: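 HEK-293 cells stably expressing cloned hDAT, suspended intact; preincubated with inhibitor 15 min at room temperature in pH 7.4 Na phosphate/NaCl/KCl/MgSO4/glucose/CaCl2 buffer with 0.1 mM tropolone, then [3H]dopamine added for 8 min more; ended with ice-cold buffer. Compounds from DMSO stocks, 0.5% final DMSO, at least five concentrations.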

Sodium-dependent serotonin transporter (Homo sapiens, UniProt P31645), sequence (P31645 whole entry): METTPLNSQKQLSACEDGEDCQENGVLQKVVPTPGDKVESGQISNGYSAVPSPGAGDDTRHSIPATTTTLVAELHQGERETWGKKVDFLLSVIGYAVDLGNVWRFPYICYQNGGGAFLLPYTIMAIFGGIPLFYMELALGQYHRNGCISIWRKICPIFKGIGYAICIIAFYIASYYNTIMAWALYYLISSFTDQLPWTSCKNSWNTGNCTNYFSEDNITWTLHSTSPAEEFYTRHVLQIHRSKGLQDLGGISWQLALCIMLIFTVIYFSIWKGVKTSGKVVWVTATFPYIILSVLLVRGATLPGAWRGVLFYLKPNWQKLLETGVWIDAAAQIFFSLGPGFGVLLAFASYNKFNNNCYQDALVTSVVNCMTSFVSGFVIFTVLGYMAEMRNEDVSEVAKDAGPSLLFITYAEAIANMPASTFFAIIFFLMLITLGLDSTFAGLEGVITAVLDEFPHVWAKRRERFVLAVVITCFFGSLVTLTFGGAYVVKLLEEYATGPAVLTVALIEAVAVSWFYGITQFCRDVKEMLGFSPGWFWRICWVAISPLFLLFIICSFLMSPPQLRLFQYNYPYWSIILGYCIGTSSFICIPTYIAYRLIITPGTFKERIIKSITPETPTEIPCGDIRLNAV
T1 sequence (Q01959 whole entry): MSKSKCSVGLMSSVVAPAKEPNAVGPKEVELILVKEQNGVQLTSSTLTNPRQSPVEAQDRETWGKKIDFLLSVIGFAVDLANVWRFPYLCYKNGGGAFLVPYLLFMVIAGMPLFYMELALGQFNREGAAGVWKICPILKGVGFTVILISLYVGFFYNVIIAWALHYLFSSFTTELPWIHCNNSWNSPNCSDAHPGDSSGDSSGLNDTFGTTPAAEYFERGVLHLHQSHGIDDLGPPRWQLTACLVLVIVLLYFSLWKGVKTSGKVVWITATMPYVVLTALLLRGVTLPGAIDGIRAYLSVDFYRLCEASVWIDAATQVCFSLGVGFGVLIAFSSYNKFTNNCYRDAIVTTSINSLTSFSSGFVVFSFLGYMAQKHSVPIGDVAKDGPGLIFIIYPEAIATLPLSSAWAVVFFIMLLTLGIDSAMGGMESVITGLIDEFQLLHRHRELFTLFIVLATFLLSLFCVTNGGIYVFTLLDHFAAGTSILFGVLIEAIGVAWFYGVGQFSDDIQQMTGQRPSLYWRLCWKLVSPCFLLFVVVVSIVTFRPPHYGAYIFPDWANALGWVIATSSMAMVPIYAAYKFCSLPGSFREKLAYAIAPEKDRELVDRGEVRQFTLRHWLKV
Sodium-dependent serotonin transporter (Rattus norvegicus, UniProt P31652), sequence (P31652 whole entry): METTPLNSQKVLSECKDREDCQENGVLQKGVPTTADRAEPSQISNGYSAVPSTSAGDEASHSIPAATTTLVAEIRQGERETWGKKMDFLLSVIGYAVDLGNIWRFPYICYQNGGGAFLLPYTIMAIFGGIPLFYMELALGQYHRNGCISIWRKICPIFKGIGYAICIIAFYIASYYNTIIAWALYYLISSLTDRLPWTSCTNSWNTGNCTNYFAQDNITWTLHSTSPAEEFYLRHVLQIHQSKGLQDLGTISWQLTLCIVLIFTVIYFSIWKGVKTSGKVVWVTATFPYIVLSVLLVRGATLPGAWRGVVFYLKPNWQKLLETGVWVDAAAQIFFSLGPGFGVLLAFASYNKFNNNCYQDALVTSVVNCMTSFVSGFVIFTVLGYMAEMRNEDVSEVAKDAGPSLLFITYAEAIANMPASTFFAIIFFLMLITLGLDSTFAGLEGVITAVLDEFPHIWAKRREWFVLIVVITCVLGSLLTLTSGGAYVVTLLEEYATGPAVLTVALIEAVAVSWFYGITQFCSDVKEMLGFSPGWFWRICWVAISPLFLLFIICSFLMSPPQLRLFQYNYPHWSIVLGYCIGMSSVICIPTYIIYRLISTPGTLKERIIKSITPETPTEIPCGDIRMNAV
Sodium-dependent dopamine transporter (Rattus norvegicus, UniProt P23977), sequence (P23977 whole entry): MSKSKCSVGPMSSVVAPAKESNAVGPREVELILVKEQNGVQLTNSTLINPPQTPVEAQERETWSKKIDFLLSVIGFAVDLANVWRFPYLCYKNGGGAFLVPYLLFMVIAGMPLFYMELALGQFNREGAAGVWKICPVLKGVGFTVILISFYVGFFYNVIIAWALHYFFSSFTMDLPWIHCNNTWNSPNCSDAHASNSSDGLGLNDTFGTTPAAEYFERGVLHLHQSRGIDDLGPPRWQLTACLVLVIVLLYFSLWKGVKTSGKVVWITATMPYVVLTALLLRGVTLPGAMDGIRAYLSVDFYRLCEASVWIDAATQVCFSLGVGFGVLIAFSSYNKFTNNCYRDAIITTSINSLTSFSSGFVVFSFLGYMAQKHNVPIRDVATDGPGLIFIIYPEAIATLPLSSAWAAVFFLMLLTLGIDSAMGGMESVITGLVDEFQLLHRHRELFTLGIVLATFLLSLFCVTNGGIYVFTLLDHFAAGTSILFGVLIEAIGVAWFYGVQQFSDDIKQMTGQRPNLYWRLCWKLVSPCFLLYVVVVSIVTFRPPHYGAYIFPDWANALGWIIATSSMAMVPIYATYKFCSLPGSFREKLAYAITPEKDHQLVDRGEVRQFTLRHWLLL

O=C(CC1CCN(Cc2ccc(F)cc2)CC1)NC(c1ccccc1)c1ccccc1
IC50 [1]: 3210 nM
IC50 [2]: 49200 nM

Fc1ccc(CN2CCC(CCNC(c3ccccc3)c3ccccc3)CC2)cc1
IC50 [3]: 585 nM
IC50 [4]: 9.4 nM
IC50 [1]: 30 nM
IC50 [2]: 5850 nM
IC50 [5]: 32 nM

Fc1ccc(CN2CCC(CCOC(c3ccccc3)c3ccccc3)CC2)cc1
IC50 [1]: 37.6 nM

Fc1ccc(C(OCCC2CCN(Cc3ccccc3)CC2)c2ccc(F)cc2)cc1
IC50 [1]: 35 nM

Fc1ccc(C(NCCC2CCN(Cc3ccccc3)CC2)c2ccc(F)cc2)cc1
IC50 [1]: 33 nM
IC50 [2]: 10700 nM
IC50 [5]: 58 nM
